“And” between values parts separate entries of the source, which are not always exact repeats. Identical values can stand only once.
Experiments:
Type in all cases: toxicity, cell-based
[1] = tested on: Fibroblast; assay: Multiplex assay against human fibroblast; conditions: 10 µM, compound concentration 10 uM
Procedure, shortened: (§1)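 On a CQ1 microscope at 37°C and 5% CO2, live cells were imaged after compound addition. They had been stained at seeding with Hoechst33342, BioTracker Green Microtubule Cytoskeleton Dye, MitoTracker Red and Annexin V Alexa Fluor 680. CellPathfinder machine-learning gating assigned cells to Hoechst high-intensity objects or normal cells, normal cells to healthy, pyknosed or fragmented nuclei, and pyknosed cells to mitotic or apoptotic. Tubulin, mitochondrial-mass and membrane-permeability phenotypes are per cents of healthy-nucleus cells.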

[2] = tested on: Fibroblast; assay: Incucyte cell viability with human fibroblast; conditions: 10 µM, compound concentration 10 uM; note: filed as whole numbers so only -1 and 0 and 1 occur
[3] = tested on: HEK-293T; assay: Multiplex assay against HEK293T; conditions: human, 10 µM, compound concentration 10 uM; procedure, shortened: as §1;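 for Population Tubulin-Different-Phenotype (%): share of the cells with healthy nuclei that show this phenotype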

C1=N/C2=N/c3ccc(OCCN4CCCC4)c(c3)COC/C=C\COCc3cccc(c3)C(=C1)N2
Population Tubulin-Different-Phenotype (%) ([1]; 24 h, replicate 1): 54% and 82%
Population Apoptotic (%) ([1]; 24 h, replicate 2): 92% and 57% and 96%
Population Hoechst High Intensity Objects (%) ([1]; 24 h, replicate 2): 37% and 28% and 32%
Population Normal (%) ([1]; 24 h, replicate 2): 62% and 71% and 67%
Total Cell Count ([1]; 24 h, replicate 2): 98 and 77 and 69
Population Apoptotic (%) ([1]; 48 h, replicate 1): 87%
Population Fragmented Nuclei (%) ([1]; 48 h, replicate 1): 50%
Population Healthy Nuclei (%) ([1]; 48 h, replicate 1): 24%
Population Hoechst High Intensity Objects (%) ([1]; 48 h, replicate 1): 20%
Population Membrane Permeable-Phenotype (%) ([1]; 48 h, replicate 1): 25%
Population Mitochondria Different-Phenotype (%) ([1]; 48 h, replicate 1): 31%
Population Mitotic Cells (%) ([1]; 48 h, replicate 1): 12%
Population Normal (%) ([1]; 48 h, replicate 1): 79%
Population Pyknosed Nuclei (%) ([1]; 48 h, replicate 1): 24%
Population Tubulin-Different-Phenotype (%) ([1]; 48 h, replicate 1): 50%
Total Cell Count ([1]; 48 h, replicate 1): 82
Population Apoptotic (%) ([1]; 48 h, replicate 2): 94%
Population Fragmented Nuclei (%) ([1]; 48 h, replicate 2): 68%
Population Healthy Nuclei (%) ([1]; 48 h, replicate 2): 5%
Population Hoechst High Intensity Objects (%) ([1]; 48 h, replicate 2): 14%
Population Membrane Permeable-Phenotype (%) ([1]; 48 h, replicate 2): 0%
Population Mitochondria Different-Phenotype (%) ([1]; 48 h, replicate 2): 100%
Population Mitotic Cells (%) ([1]; 48 h, replicate 2): 5%
Population Normal (%) ([1]; 48 h, replicate 2): 85%
Population Pyknosed Nuclei (%) ([1]; 48 h, replicate 2): 25%
Population Tubulin-Different-Phenotype (%) ([1]; 48 h, replicate 2): 75%
Total Cell Count ([1]; 48 h, replicate 2): 78
Growth Rate ([2]; 6 h, replicate number 1, timepoint 6 hours): 0
Growth Rate ([2]; 12 h, replicate number 1, timepoint 12 hours): 0
Growth Rate ([2]; 18 h, replicate number 1, timepoint 18 hours): 0
Growth Rate ([2]; 24 h, replicate number 1, timepoint 24 hours): 0
Population Fragmented Nuclei (%) ([3]; 12 h, replicate 1): 34% and 21% and 25%
Population Hoechst High Intensity Objects (%) ([3]; 12 h, replicate 1): 26% and 14% and 21%
Population Membrane Permeable-Phenotype (%) ([3]; 12 h, replicate 1): 14% and 13% and 0%
Population Normal (%) ([3]; 12 h, replicate 1): 73% and 85% and 78%
Population Pyknosed Nuclei (%) ([3]; 12 h, replicate 1): 52% and 47% and 73%
Total Cell Count ([3]; 12 h, replicate 1): 695 and 596 and 237
Population Membrane Permeable-Phenotype (%) ([3]; 12 h, replicate 2): 4% and 5%
Population Mitochondria Different-Phenotype (%) ([3]; 12 h, replicate 2): 89% and 81% and 50%
Population Normal (%) ([3]; 12 h, replicate 2): 77% and 79% and 94%
Population Pyknosed Nuclei (%) ([3]; 12 h, replicate 2): 54% and 88% and 38%
Population Tubulin-Different-Phenotype (%) ([3]; 12 h, replicate 2): 82% and 72% and 94%
Population Apoptotic (%) ([3]; 24 h, replicate 1): 87% and 58% and 29%
Population Fragmented Nuclei (%) ([3]; 24 h, replicate 1): 30% and 38% and 21%
Population Hoechst High Intensity Objects (%) ([3]; 24 h, replicate 1): 20% and 21% and 14%
Population Membrane Permeable-Phenotype (%) ([3]; 24 h, replicate 1): 0% and 19% and 7%
Population Normal (%) ([3]; 24 h, replicate 1): 79% and 78% and 85%
Population Pyknosed Nuclei (%) ([3]; 24 h, replicate 1): 69% and 45% and 44%
Total Cell Count ([3]; 24 h, replicate 1): 253 and 698 and 607
Population Hoechst High Intensity Objects (%) ([3]; 24 h, replicate 2): 19% and 13% and 7%
Population Mitochondria Different-Phenotype (%) ([3]; 24 h, replicate 2): 69% and 78% and 54%
Population Normal (%) ([3]; 24 h, replicate 2): 80% and 86% and 92%
Population Pyknosed Nuclei (%) ([3]; 24 h, replicate 2): 79% and 55% and 35%
Population Tubulin-Different-Phenotype (%) ([3]; 24 h, replicate 2): 100% and 87% and 94%
Population Apoptotic (%) ([3]; 48 h, replicate 1): 87%
Population Fragmented Nuclei (%) ([3]; 48 h, replicate 1): 37%
Population Healthy Nuclei (%) ([3]; 48 h, replicate 1): 0%
Population Hoechst High Intensity Objects (%) ([3]; 48 h, replicate 1): 26%
Population Membrane Permeable-Phenotype (%) ([3]; 48 h, replicate 1): 0%
Population Mitochondria Different-Phenotype (%) ([3]; 48 h, replicate 1): 0%
Population Mitotic Cells (%) ([3]; 48 h, replicate 1): 12%
Population Normal (%) ([3]; 48 h, replicate 1): 73%
Population Pyknosed Nuclei (%) ([3]; 48 h, replicate 1): 62%
Population Tubulin-Different-Phenotype (%) ([3]; 48 h, replicate 1): 0%
Total Cell Count ([3]; 48 h, replicate 1): 253
Population Fragmented Nuclei (%) ([3]; 48 h, replicate 2): 17%
Population Healthy Nuclei (%) ([3]; 48 h, replicate 2): 18%
Population Hoechst High Intensity Objects (%) ([3]; 48 h, replicate 2): 15%
Population Membrane Permeable-Phenotype (%) ([3]; 48 h, replicate 2): 3%
Population Mitochondria Different-Phenotype (%) ([3]; 48 h, replicate 2): 81%
Population Normal (%) ([3]; 48 h, replicate 2): 84%
Population Pyknosed Nuclei (%) ([3]; 48 h, replicate 2): 64%
Population Tubulin-Different-Phenotype (%) ([3]; 48 h, replicate 2): 96%
Total Cell Count ([3]; 48 h, replicate 2): 212

Reference: ChEMBL document CHEMBL4689842, “EUbOPEN Chemogenomics Library wave 1” (2021)
